{"data": "Published values from different studies", "read-out": "cell growth or viability", "note": "Each line is one published result; the experiments were not run side by side."}
{"SMILES": "COc1cc(Cn2nc(-c3ccc(CO)o3)c3ccccc32)ccn1", "cell line": "RBE", "test": "ATP luminescence", "IC50": "0.38 µM"}
{"SMILES": "CN1CCC(NC2CCc3[nH]c4c(C(N)=O)ccc(-c5ccccc5Cl)c4c3C2)CC1 (centres unmarked)", "cell line": "SGC-7901", "conditions": "96 h", "IC50": "0.0172 µM"}
{"SMILES": "Cc1ccc(Cn2nc(-c3ccc(CO)o3)c3ccccc32)cc1", "cell line": "RBE", "test": "ATP luminescence", "IC50": "1.7 µM"}
{"SMILES": "OC1CCN(c2ccc(/C=N/NC(=S)NCc3ccc(Cl)cc3)cc2)CC1", "cell line": "BEAS-2B", "test": "MTT", "conditions": "24 h", "IC50": "13.4 µM"}
{"SMILES": "Clc1ccc(Cn2nc(-c3nc(-c4ccccc4)no3)c3ccccc32)c(Cl)c1", "cell line": "human Fibroblast", "conditions": "48 h", "IC50": "164 µM"}
{"SMILES": "OCn1ccnc1", "cell line": "BEAS-2B", "test": "MTT", "conditions": "24 h", "IC50": "> 800 µM"}
{"SMILES": "Cc1nc2ccc(-c3cccc(F)c3)cc2c(O)c1C(=O)O", "cell line": "MDA-MB-468", "test": "MTT", "conditions": "48 h", "IC50": "≥ 100 µM"}
{"SMILES": "COc1cc(C2C3=C(COC3=O)N(CCO)c3cc4c(cc32)CCC4)cc(OC)c1OC (centres unmarked)", "cell line": "MDA-MB-468", "test": "ATP luminescence", "conditions": "48 h", "IC50": "0.1 µM"}
{"SMILES": "O=C(O)c1nn(Cc2ccc(Cl)cc2Cl)c2ccccc12", "cell line": "human Fibroblast", "conditions": "48 h", "IC50": "259 µM"}
{"SMILES": "CCOC(=O)c1c(C)nc2ccc(-c3cccc(F)c3)cc2c1O", "cell line": "MDA-MB-468", "test": "MTT", "conditions": "48 h", "IC50": "4 µM"}
{"SMILES": "Cc1noc(-c2nn(Cc3ccc(Cl)cc3Cl)c3ccccc23)n1", "cell line": "human Fibroblast", "conditions": "48 h", "IC50": "148 µM"}
{"SMILES": "Cc1nc2ccc(-c3ccc(F)cc3)cc2c(O)c1C(=O)O", "cell line": "MDA-MB-468", "test": "MTT", "conditions": "48 h", "IC50": "≥ 100 µM"}
{"SMILES": "COc1ccc(NC(=S)N/N=C/c2ccc(N3CCC(O)CC3)cc2)cc1", "cell line": "BEAS-2B", "test": "MTT", "conditions": "24 h", "IC50": "17.5 µM"}
{"SMILES": "CC1c2ccccc2CCN1c1ccc(CO)c(Cl)c1 (centres unmarked)", "cell line": "RBE", "test": "ATP luminescence", "IC50": "< 0.2 µM"}
{"SMILES": "C/C(=N\\C1CCCCC1/N=C(\\C)c1c(O)c2ccccc2oc1=O)c1c(O)c2ccccc2oc1=O (centres unmarked)", "cell line": "BEAS-2B", "test": "MTT", "conditions": "48 h", "IC50": "5.46 µM"}
{"SMILES": "Fc1ccc2c(-c3nnc(Cc4ccccc4)s3)nn(Cc3ccc(Cl)cc3Cl)c2c1", "cell line": "human Fibroblast", "conditions": "48 h", "IC50": "191 µM"}
{"SMILES": "CNC(=O)c1cc(Oc2ccc(NC(=O)Nc3ccc(Cl)c(C(F)(F)F)c3)cc2)ccn1", "cell line": "BEAS-2B", "test": "MTT", "conditions": "24 h", "IC50": "15.8 µM"}
{"SMILES": "OCc1ccc(-c2nn(Cc3ccccn3)c3ccccc23)o1", "cell line": "RBE", "test": "ATP luminescence", "IC50": "0.302 µM"}
{"SMILES": "CC(=O)ON=C1C=CC(=C(C#N)c2ccccc2)C=C1", "cell line": "human Fibroblast", "test": "MTT", "conditions": "48 h", "IC50": "20.3 µg/mL"}
{"SMILES": "COc1ccc2c(-c3ncc(-c4ccccc4)o3)nn(Cc3ccccc3)c2c1", "cell line": "human Fibroblast", "conditions": "48 h", "IC50": "89.9 µM"}
{"SMILES": "COc1cccc2c1C(=O)c1c(O)c3c(c(O)c1C2=O)C[C@@](O)(C(=O)CO)C[C@@H]3O[C@H]1C[C@H](N)[C@H](O)[C@H](C)O1", "cell line": "SGC-7901", "conditions": "96 h", "IC50": "0.256 µM"}
{"SMILES": "CNCc1ccc(-c2nn(Cc3ccccc3)c3ccccc23)o1", "cell line": "RBE", "test": "ATP luminescence", "IC50": "21.4 µM"}
{"SMILES": "CCOC(=O)c1c(C)nc2ccc(-c3ccc(F)c(F)c3)cc2c1O", "cell line": "MDA-MB-468", "test": "MTT", "conditions": "48 h", "IC50": "4 µM"}
{"SMILES": "OC1CCN(c2ccc(/C=N/NC(=S)Nc3ccccc3)cc2)CC1", "cell line": "BEAS-2B", "test": "MTT", "conditions": "24 h", "IC50": "18.9 µM"}
{"SMILES": "Fc1ccc2c(-c3nnc(Cc4ccccc4)s3)nn(Cc3ccccc3)c2c1", "cell line": "human Fibroblast", "conditions": "48 h", "IC50": "605 µM"}
{"SMILES": "CCc1nc(C(N)=O)c(Nc2ccc(N3CCC(N4CCN(C)CC4)CC3)c(OC)c2)nc1NC1CCOCC1", "cell line": "MV4-11", "test": "resazurin", "IC50": "0.025 µM"}
{"SMILES": "Cc1ccc(CNC(=S)N/N=C/c2ccc(N3CCC(O)CC3)cc2)cc1", "cell line": "BEAS-2B", "test": "MTT", "conditions": "24 h", "IC50": "15.9 µM"}
{"SMILES": "OCc1ccc(-c2nn(Cc3cccnc3)c3cccnc23)o1", "cell line": "RBE", "test": "ATP luminescence", "IC50": "5.01 µM"}
{"SMILES": "CC(=O)N1CCC(Nc2cc(C(=O)NC[C@H](O)CN3CCc4ccccc4C3)ncn2)CC1", "cell line": "MDA-MB-435S", "test": "CCK-8", "conditions": "72 h", "IC50": "> 100 µM"}
{"SMILES": "Cc1nc2ccc(-c3ccc(F)cc3F)cc2c(O)c1C(=O)O", "cell line": "MDA-MB-468", "test": "MTT", "conditions": "48 h", "IC50": "≥ 100 µM"}
{"SMILES": "Cc1cnc(Cn2nc(-c3ccc(CO)o3)c3ccccc32)s1", "cell line": "RBE", "test": "ATP luminescence", "IC50": "1.05 µM"}
{"SMILES": "C/C(=N\\N=C(/C)c1c(O)c2ccccc2oc1=O)c1c(O)c2ccccc2oc1=O", "cell line": "BEAS-2B", "test": "MTT", "conditions": "48 h", "IC50": "29.6 µM"}
{"SMILES": "c1ccc(Cc2nnc(-c3nn(Cc4ccccc4)c4ccccc34)o2)cc1", "cell line": "human Fibroblast", "conditions": "48 h", "IC50": "635 µM"}
{"SMILES": "CC(c1ccccc1)n1nc(-c2ccc(CO)o2)c2ccccc21 (centres unmarked)", "cell line": "RBE", "test": "ATP luminescence", "IC50": "4.17 µM"}
{"SMILES": "C/C(=N\\CCNCCNCC/N=C(\\C)c1c(O)c2ccccc2oc1=O)c1c(O)c2ccccc2oc1=O", "cell line": "BEAS-2B", "test": "MTT", "conditions": "48 h", "IC50": "4.11 µM"}
